# Source: PubChem
# A selection: hits, their analogues and other compounds. The true share with any hit is near 1.8%.
# CHOP UPR activ = activators of apoptotic arm of unfolded protein response (CHOP); CHO-CHOP luciferase reporter, UPR activation, luminescence; percent of tunicamycin response over DMSO baseline; activation, % at 10 µM; 0.34% of 330,000 active;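 active = at 10 µM dose, activation of 40% or more, normalized to positive control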
#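 assay system = CHO CHOP reporter cells | amount = 500 CHO-CHOP cells per well | buffer or medium = F12 with 10% FBS | incubation = 16-18 h cell attachment, then 6 h compound exposure, 37 °C | detection = luminescence read with Steady-Glo | read-out = percent activation relative to tunicamycin control | controls = tunicamycin high control, DMSO low control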
# CRFR2-BP antag = antagonists of CRF-binding protein/CRF-R2 receptor complex. 0.59% of 350,000 active. inhibition, % at 11.8 µM. HEK293 CRF-R2/CRF-BP, CRF-induced calcium fluorescence;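 active = inhibition of the ligand-induced calcium signal above about 50% at the single tested concentration, limit read from the data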
# 697 NFkB inh = inhibitors of the PMA/ionomycin-induced NF-kB reporter in 697 B cells; 697 B-cell NF-kB luciferase reporter, 16 h; inhibition, % at 4 µM; 0.33% of 330,000 active; in the data active = inhibition above about 35%
# Jurkat NFkB inh = inhibitors of the PMA/ionomycin-induced NF-kB reporter in Jurkat cells; PMA/ionomycin-induced NF-kB luciferase reporter, luminescence; inhibition, % at 4 µM; 0.53% of 330,000 active; in the data active = inhibition above about 50%
# UPR XBP1 act = activators of adaptive arm of unfolded protein response (XBP1); activation, % at 20 µM; 0.33% of 330,000 active; CHO-XBP1 luciferase reporter, IRE1-XBP1 UPR activation, luminescence; percent of tunicamycin response, DMSO as zero;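 active = versus positive control, 20 µM dose yields 30% or more activation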
#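 Test system: CHO-XBP1 luciferase reporter cells | Buffer or medium: Serum-containing F12 medium, 10% FBS | Schedule: 6 h compound exposure at 37 °C, 5% CO2 | Detection: Steady-Glo luciferase glow luminescence, 10 min after reagent addition | Read-out basis: Activation, % of tunicamycin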
# Jurkat NFkB conf = lowers PMA/ionomycin-induced NF-kB signal in Jurkat cells; shares compounds with Jurkat NFkB inh; Jurkat NF-kB luciferase, 16 h; inhibition, % at 4 µM; 27% of 2,700 active;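 active = inhibition reaching about 45% at 4 µM in either replicate, limit read from the data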
# A number is an active result; n = inactive; x = not tested or not shown.
SMILES,CHOP UPR activ,CRFR2-BP antag,697 NFkB inh,Jurkat NFkB inh,UPR XBP1 act,Jurkat NFkB conf
CC1CCN(C(=O)COC(=O)c2cc([N+](=O)[O-])ccc2N2CCOCC2)CC1,n,n,n,n,n,x
CCOc1ccc(NC(=O)Nc2cc(C(C)C)c(O)cc2C)cc1,n,n,n,n,n,x
Cc1ccc2nc(C)c(CN3CCN(c4ccc([N+](=O)[O-])cc4Cl)CC3)n2c1,n,x,n,51.0,n,46.0
Nc1c(C(=O)Nc2cccc(C(=O)O)c2)sc2nc3c(cc12)CCCC3,n,n,n,70,n,n
CCOc1ccccc1C(=O)Nc1ccc2nc(N3CCN(c4ncccn4)CC3)cc(C)c2c1,n,n,n,70,n,n
S=C(NCCCN1CCOCC1)N1CCN(c2nc(-c3ccc(Cl)cc3)cs2)CC1,n,n,n,51.3,n,n
O=C(N/N=C/c1ccc(Sc2nc3ccccc3s2)c([N+](=O)[O-])c1)c1ccccn1,n,n,n,69,n,n
COc1ccc(C(CC(=O)NCc2ccco2)c2ccc(F)cc2)cc1 (centres undefined),n,n,n,n,n,x
CC(C)NCC(O)Cn1c2c(c3ccccc31)CCc1c-2cnn1-c1ccccc1 (centres undefined),n,n,n,59,n,n
COc1ccc(C(CCN(Cc2ccc(OC)c(OC)c2)C(C)=O)c2ccccc2)cc1 (centres undefined),n,n,n,n,n,x
Cc1ccc(S(=O)(=O)N2c3ccccc3OCC2C(C)(C)C)cc1 (centres undefined),n,90.3,n,n,n,x
O=C(Cn1sc2ccccc2c1=O)N1CCN(C(=O)c2ccco2)CC1,n,n,n,n,n,x
CC(=O)c1ccc(S(=O)(=O)N(C)CCCC(=O)N(C)Cc2c(F)cccc2Cl)cc1,n,n,n,n,n,x
COC(=O)[C@]1(Cc2ccccc2)N[C@H](CN(C)C(=O)COc2ccccc2)[C@@H]2C(=O)N(Cc3ccccc3)C(=O)[C@@H]21,n,n,n,n,n,x
CCn1c(-c2ccc(-c3ccccc3)cc2)c[nH]c1=S,n,n,n,n,n,x
CN(C)CCCNS(=O)(=O)c1ccc(NC2CCCCCC2)c([N+](=O)[O-])c1,n,n,n,56,n,n
O=C(c1cc(-c2ccncc2)nc2c(Cl)cccc12)N1CCN(c2ccccc2F)CC1,n,x,n,60,n,n
CCOC(=O)c1oc2ccc(S(=O)(=O)n3nc(-c4ccc(OC)cc4)cc3N)cc2c1C,n,n,n,58,n,n
O=C(COC(=O)c1ccccc1)Nc1cccc(S(=O)(=O)N2CCCCC2)c1,n,n,n,n,n,x
Cc1nn(Cc2ccc(Cl)cc2)c(C)c1NC(=O)Cn1nc([N+](=O)[O-])c(Cl)c1C,n,n,n,n,n,x
CCN(CC)c1ccc(NC(=O)c2ccccn2)cc1S(=O)(=O)Nc1ccccc1OC,n,n,n,n,n,x
Cc1noc(C)c1S(=O)(=O)N(C)C[C@@H]1OCc2cnnn2CCCC(=O)N([C@H](C)CO)C[C@@H]1C,x,n,x,x,x,x
O=C(Nc1ccc(Oc2ccccc2)nc1)C1CCCCN1Cc1ccco1 (centres undefined),n,n,n,53,n,n
CCN(Cc1ccccc1)C(c1cccc(C#N)c1)c1nnnn1C(C)(C)C (centres undefined),n,89,n,n,n,x
COC(=O)c1cc(OC)c(OC)cc1NC(=S)NC(=O)c1ccco1,n,n,n,85,n,n
SMILES,CHOP UPR activ,CRFR2-BP antag,697 NFkB inh,Jurkat NFkB inh,UPR XBP1 act,Jurkat NFkB conf
Cc1ccc(C(=O)O/N=C(\N)c2ccccn2)c(C)c1,n,n,n,76,n,92
NC(N)=NN=C1CCCCCCCCCCC1,n,n,n,69,n,n
Fc1ccccc1CSc1nc2ccccc2[nH]1,n,n,n,n,n,n
CCCN1C2CCCC1CC(NC(=O)c1ccc(C(C)(C)C)cc1)C2 (centres undefined),n,n,n,n,n,x
CCOC(=O)CC1C(=O)NCCN1c1nc2ccc(C)cn2c(=O)c1/C=C1\SC(=S)N(CC(C)C)C1=O (centres undefined),n,n,n,n,n,x
CS(=O)c1nc(-c2ccc(Br)cc2)cc(-c2ccccc2)c1C#N (centres undefined),162.3,n,n,92.9,n,91.3
COCCN(C(=O)COC(=O)COc1ccc(Cl)c(C)c1)c1c(N)n(Cc2ccccc2)c(=O)[nH]c1=O,n,n,n,n,n,x
Nc1[nH]c(=O)nc2snnc12,x,n,x,x,x,x
